Assay results: PMC6500982 (Cancer Science, 2019)
Entries after “also recorded” stand apart in the source; their conditions may differ.

Tests used:
[1] = tested on: relapsed/refractory B‐cell NHL and CLL; assay: Efficacy; assay type: in vivo, human; conditions: for Partial response (VGPR or PR): includes lymphocytosis assessed as modified PR
How it was run: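 Open-label, multicenter, non-randomised study in Japanese adults (≥20 y) with relapsed/refractory B-cell NHL (DLBCL, MCL, FL, MZL, WM/LPL) or CLL/SLL. Oral test compound was given at 160, 320 or 480 mg QD, or 300 mg BID, until progression, unacceptable AEs or consent withdrawal. Best response was graded per International Workshop Criteria for NHL, WM and CLL. ORR was CR plus PR, including PR with residual lymphocytosis, with Clopper–Pearson 95% CIs. Analysis included all patients receiving ≥1 dose.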

[2] = tested on: TMD8 transplanted mouse tumor model; conditions: cited from earlier work
[3] = biological target: Bruton's tyrosine kinase (BTK) (Homo sapiens, UniProt Q06187); assay type: in vivo
How it was run: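 PBMCs isolated from blood drawn pre-dose and 2 hours post-dose on Cycle 1 Day 1 were analysed by western blot with anti-pBTK, anti-BTK and anti-β-actin antibodies. pBTK band intensity was quantified by imaging analyzer, normalised to β-actin, and expressed relative to the pre-dose Day 1 level (set as 100%).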

[4] = Pharmacokinetics of plasma tirabrutinib, Cycle 1 Day 1 and Day 28; assay type: in vivo, human
[5] = tested on: ABC‐DLBCL cell line, TMD8; conditions: cited from earlier work
[6] = DLBCL, 3 patients who received 300 mg BID

Bruton's tyrosine kinase (BTK), sequence (Q06187 whole entry): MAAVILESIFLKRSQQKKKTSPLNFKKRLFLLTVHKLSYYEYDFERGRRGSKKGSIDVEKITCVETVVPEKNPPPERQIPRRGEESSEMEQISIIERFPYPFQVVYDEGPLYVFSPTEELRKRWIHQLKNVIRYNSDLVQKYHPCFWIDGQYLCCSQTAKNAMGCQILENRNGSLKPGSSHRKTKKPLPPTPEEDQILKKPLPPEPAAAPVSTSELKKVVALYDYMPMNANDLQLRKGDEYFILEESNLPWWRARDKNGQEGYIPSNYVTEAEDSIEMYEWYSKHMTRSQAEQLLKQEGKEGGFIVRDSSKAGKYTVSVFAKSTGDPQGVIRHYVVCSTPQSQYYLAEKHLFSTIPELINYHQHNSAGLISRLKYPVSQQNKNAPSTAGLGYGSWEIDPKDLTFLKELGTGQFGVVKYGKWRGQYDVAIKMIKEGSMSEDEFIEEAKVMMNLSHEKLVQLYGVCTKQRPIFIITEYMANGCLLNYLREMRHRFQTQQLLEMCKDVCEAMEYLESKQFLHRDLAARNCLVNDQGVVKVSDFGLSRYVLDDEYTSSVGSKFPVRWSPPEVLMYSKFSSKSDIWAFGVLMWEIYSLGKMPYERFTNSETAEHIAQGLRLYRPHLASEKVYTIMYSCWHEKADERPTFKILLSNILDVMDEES

For `CC#CC(=O)N1CC[C@@H](n2c(=O)n(-c3ccc(Oc4ccccc4)cc3)c3c(N)ncnc32)C1` [tirabrutinib], the “Complete response (CR, CRu, CRi)” value ([1]; 160 mg QD N = 3) was 1 (33.3) n (%), the “Overall response (CR, CRu, CRi, VGPR or PR)” value ([1]; 160 mg QD N = 3) was 3 (100.0) n (%) and the “Partial response (VGPR or PR)” value ([1]; 160 mg QD N = 3) was 2 (66.7) n (%). For the same compound, the “Complete response (CR, CRu, CRi)” value ([1]; 300 mg BID N = 7) was 3 (42.9) n (%), the “Overall response (CR, CRu, CRi, VGPR or PR)” value ([1]; 300 mg BID N = 7) was 4 (57.1) n (%) and the “Partial response (VGPR or PR)” value ([1]; 300 mg BID N = 7) was 1 (14.3) n (%). The “Complete response (CR, CRu, CRi)” value ([1]; 320 mg QD N = 3) was 2 (66.7) n (%), the “Overall response (CR, CRu, CRi, VGPR or PR)” value ([1]; 320 mg QD N = 3) was 3 (100.0) n (%) and the “Partial response (VGPR or PR)” value ([1]; 320 mg QD N = 3) was 1 (33.3) n (%). The “Complete response (CR, CRu, CRi)” value ([1]; 480 mg QD N = 4) was 0 (.0) n (%), the “Overall response (CR, CRu, CRi, VGPR or PR)” value ([1]; 480 mg QD N = 4) was 3 (75.0) n (%) and the “Partial response (VGPR or PR)” value ([1]; 480 mg QD N = 4) was 3 (75.0) n (%). For the same compound, the “Median progression‐free survival” value ([1]; Cohort 3 (480 mg QD)) was 109 days, the “Median progression‐free survival” value ([1]; Cohorts 1, 2 and 4) was “not estimable” and the “Number of CR” value ([1]; DLBCL (5 patients)) was 2. The “Best overall response CR, number of patients” value [1, 6] was 2 patients, the “Best overall response stable disease, number of patients” value [1, 6] was 1 patient and the “Number of CR” value ([1]; FL (5 patients)) was 1. For the same compound, the “Number of CR” value ([1]; MCL (4 patients)) was 3, the “Complete response (CR, CRu, CRi)” value ([1]; Total N = 17) was 6 (35.3) n (%) and the “Overall response (CR, CRu, CRi, VGPR or PR)” value ([1]; Total N = 17) was 13 (76.5) n (%). For the same compound, the “Partial response (VGPR or PR)” value ([1]; Total N = 17) was 7 (41.2) n (%), the “Overall response rate (≥PR)” value ([1]; all patients (13/17)) was 76.5% and the “Patients with early response within 1 month after beginning of treatment” value ([1]; of 13 patients who achieved PR or more) was 8 patients. The “Cytostatic properties in vivo” value [2] was “cytostatic properties”, the “Expression level of pBTK in PBMC” value ([3]; 11 patients with confirmed basal pBTK expression, doses ≥160 mg QD) was “suppressed the expression level of pBTK in all 11 patients; also recorded: fully suppressed” and the pBTK suppression ([3]; patients other than the CLL patient, 2 hours post–dose on Day 1 of Cycle 1) was “Complete suppression”. The Pharmacokinetics linearity ([4]; 160 mg QD to 300 mg BID) was “linear”, the “Increase in Cmax and AUC with dose” value ([4]; 160 to 480 mg QD) was “increased in a dose‐dependent manner” and the “Arithmetic mean trough plasma concentration, 300 mg BID vs 480 mg QD” value ([4]; C1D28) was 3.2 fold. For the same compound, the “Accumulation following multiple doses” value ([4]; Day 28 vs Day 1) was “little accumulation” and the “Cytostatic properties in vitro” value [5] was “cytostatic properties”.
